Results from ChEMBL document CHEMBL4325889, “Natural products hybrids: 3,5,4'-Trimethoxystilbene-5,6,7-trimethoxyflavone chimeric analogs as potential cytotoxic agents against diverse human cancer cells” (Eur J Med Chem, 2019).

How the values were obtained:
Format in all cases: functional
COLO 205 = test: Growth inhibition of human COLO205 cells at 10 uM after 48 hrs by SRB assay relative to control; conditions: COLO 205, 48 h, read-out: GI
Summary of the method: (§1)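 Screened at the National Cancer Institute by the standard NCI protocol using the sulforhodamine B assay, which measures cellular protein. Single dose of 10 µM. Result is percent growth inhibition; values above 100% mean cell number fell below the initial population. Values are the average of duplicates.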

MOLT-4 = test: Growth inhibition of human MOLT4 cells at 10 uM after 48 hrs by SRB assay relative to control; conditions: MOLT-4, 48 h, read-out: GI; summary of the method: as §1
A549 = test: Growth inhibition of human A549 cells at 10 uM after 48 hrs by SRB assay relative to control; conditions: A549, 48 h, read-out: GI; summary of the method: as §1
NCI-H23 = test: Growth inhibition of human NCI-H23 cells at 10 uM after 48 hrs by SRB assay relative to control; conditions: NCI-H23, 48 h, read-out: GI; summary of the method: as §1
NCI-H522 = test: Growth inhibition of human NCI-H522 cells at 10 uM after 48 hrs by SRB assay relative to control; conditions: NCI-H522, 48 h, read-out: GI; summary of the method: as §1
HOP-62 = test: Growth inhibition of human HOP62 cells at 10 uM after 48 hrs by SRB assay relative to control; conditions: HOP-62, 48 h, read-out: GI; summary of the method: as §1
HL-60(TB) = test: Growth inhibition of human HL-60(TB) cells at 10 uM after 48 hrs by SRB assay relative to control; conditions: HL-60, 48 h, read-out: GI
Summary of the method: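 Run at NCI under its standard single-dose protocol against a leukemia cell panel. Cells were exposed to 10 µM; growth was read by sulforhodamine B staining of cellular protein and expressed as % growth inhibition versus untreated control. Values above 100% mean the cell population fell below the starting count (cytocidal). Each value is the average of duplicates.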

SF-295 = test: Growth inhibition of human SF295 cells at 10 uM after 48 hrs by SRB assay relative to control; conditions: SF-295, 48 h, read-out: GI; summary of the method: as §1
TK-10 = test: Growth inhibition of human TK10 cells at 10 uM after 48 hrs by SRB assay relative to control; conditions: TK-10, 48 h, read-out: GI
Summary of the method: (§2)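 NCI screen against its human cancer cell line panel by the standard NCI protocol, SRB protein stain. Single dose of 10 μM. Percent growth inhibition versus control; values above 100% mean the cell population fell below the starting number. Each value is the mean of duplicates.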

OVCAR-4 = test: Growth inhibition of human OVCAR4 cells at 10 uM after 48 hrs by SRB assay relative to control; conditions: OVCAR-4, 48 h, read-out: GI; summary of the method: as §1
HCC 2998 = test: Growth inhibition of human HCC2998 cells at 10 uM after 48 hrs by SRB assay relative to control; conditions: HCC 2998, 48 h, read-out: GI; summary of the method: as §1
UACC-257 = test: Growth inhibition of human UACC257 cells at 10 uM after 48 hrs by SRB assay relative to control; conditions: UACC-257, 48 h, read-out: GI; summary of the method: as §2
RXF 393 = test: Growth inhibition of human RXF393 cells at 10 uM after 48 hrs by SRB assay relative to control; conditions: RXF 393, 48 h, read-out: GI; summary of the method: as §1
RPMI-8226 = test: Growth inhibition of human RPMI8226 cells at 10 uM after 48 hrs by SRB assay relative to control; conditions: RPMI-8226, 48 h, read-out: GI; summary of the method: as §1
SK-MEL-28 = test: Growth inhibition of human SK-MEL-28 cells at 10 uM after 48 hrs by SRB assay relative to control; conditions: SK-MEL-28, 48 h, read-out: GI; summary of the method: as §1
K562 = test: Growth inhibition of human K562 cells at 10 uM after 48 hrs by SRB assay relative to control; conditions: K562, 48 h, read-out: GI; summary of the method: as §1
CCRF-CEM = test: Growth inhibition of human CCRF-CEM cells at 10 uM after 48 hrs by SRB assay relative to control; conditions: read-out: GI; summary of the method: as §1
MCF7 = test: Growth inhibition of human MCF7 cells at 10 uM after 48 hrs by SRB assay relative to control; conditions: MCF7, 48 h, read-out: GI; summary of the method: as §1
BT-549 = test: Growth inhibition of human BT549 cells at 10 uM after 48 hrs by SRB assay relative to control; conditions: BT-549, 48 h, read-out: GI; summary of the method: as §1
SNB-75 = test: Growth inhibition of human SNB75 cells at 10 uM after 48 hrs by SRB assay relative to control; conditions: SNB-75, 48 h, read-out: GI; summary of the method: as §2
Malme-3M = test: Growth inhibition of human MALME-3M cells at 10 uM after 48 hrs by SRB assay relative to control; conditions: read-out: GI; summary of the method: as §1
NCI-H226 = test: Growth inhibition of human NCI-H226 cells at 10 uM after 48 hrs by SRB assay relative to control; conditions: NCI-H226, 48 h, read-out: GI; summary of the method: as §1
MDA-MB-435 = test: Growth inhibition of human MDA-MB-435 cells at 10 uM after 48 hrs by SRB assay relative to control; conditions: MDA-MB-435, 48 h, read-out: GI; summary of the method: as §1
786-0 = test: Growth inhibition of human 786-0 cells at 10 uM after 48 hrs by SRB assay relative to control; conditions: 786-0, 48 h, read-out: GI; summary of the method: as §1
DU-145 = test: Growth inhibition of human DU145 cells at 10 uM after 48 hrs by SRB assay relative to control; conditions: DU-145, 48 h, read-out: GI; summary of the method: as §1
NCI-H322M = test: Growth inhibition of human NCI-H322M cells at 10 uM after 48 hrs by SRB assay relative to control; conditions: read-out: GI; summary of the method: as §1
Hs-578T = test: Growth inhibition of human Hs 578T cells at 10 uM after 48 hrs by SRB assay relative to control; conditions: read-out: GI; summary of the method: as §1
PC-3 = test: Growth inhibition of human PC3 cells at 10 uM after 48 hrs by SRB assay relative to control; conditions: PC-3, 48 h, read-out: GI; summary of the method: as §1
SN12C = test: Growth inhibition of human SN12C cells at 10 uM after 48 hrs by SRB assay relative to control; conditions: read-out: GI; summary of the method: as §1
NCI-H460 = test: Growth inhibition of human NCI-H460 cells at 10 uM after 48 hrs by SRB assay relative to control; conditions: NCI-H460, 48 h, read-out: GI; summary of the method: as §1
NCI/ADR-RES = test: Growth inhibition of human NCI/ADR-RES cells at 10 uM after 48 hrs by SRB assay relative to control; conditions: read-out: GI; summary of the method: as §1
LOX IMVI = test: Growth inhibition of human LOXIMVI cells at 10 uM after 48 hrs by SRB assay relative to control; conditions: read-out: GI; summary of the method: as §1
SF-539 = test: Growth inhibition of human SF539 cells at 10 uM after 48 hrs by SRB assay relative to control; conditions: SF-539, 48 h, read-out: GI; summary of the method: as §1
UO-31 = test: Growth inhibition of human UO31 cells at 10 uM after 48 hrs by SRB assay relative to control; conditions: UO-31, 48 h, read-out: GI; summary of the method: as §2

SMILES	inhibition of growth at 10 µM (COLO 205) [%]	inhibition of growth at 10 µM (MOLT-4) [%]	inhibition of growth at 10 µM (A549) [%]	inhibition of growth at 10 µM (NCI-H23) [%]	inhibition of growth at 10 µM (NCI-H522) [%]	inhibition of growth at 10 µM (HOP-62) [%]	inhibition of growth at 10 µM (HL-60(TB)) [%]	inhibition of growth at 10 µM (SF-295) [%]	inhibition of growth at 10 µM (TK-10) [%]	inhibition of growth at 10 µM (OVCAR-4) [%]	inhibition of growth at 10 µM (HCC 2998) [%]	inhibition of growth at 10 µM (UACC-257) [%]	inhibition of growth at 10 µM (RXF 393) [%]	inhibition of growth at 10 µM (RPMI-8226) [%]	inhibition of growth at 10 µM (SK-MEL-28) [%]	inhibition of growth at 10 µM (K562) [%]	inhibition of growth at 10 µM (CCRF-CEM) [%]	inhibition of growth at 10 µM (MCF7) [%]	inhibition of growth at 10 µM (BT-549) [%]	inhibition of growth at 10 µM (SNB-75) [%]	further results
COc1cc(NC(=O)c2cccc(-c3cc(=O)c4c(OC)c(OC)c(OC)cc4o3)c2)cc(OC)c1OC	55.7	89.6	56.5	51.2	65.3	62.5	64	55	30.6	25.1	25.9	47.2	46.8	99.7	36.5	72.4	68.7	65.7	73	25.3	inhibition of growth at 10 µM (Malme-3M): 43.6%; inhibition of growth at 10 µM (NCI-H226): 41.5%; inhibition of growth at 10 µM (MDA-MB-435): 93.6%; inhibition of growth at 10 µM (786-0): 68.2%; inhibition of growth at 10 µM (DU-145): 45.7%; inhibition of growth at 10 µM (NCI-H322M): 30.5%; inhibition of growth at 10 µM (Hs-578T): 90.8%; inhibition of growth at 10 µM (PC-3): 47.6%; inhibition of growth at 10 µM (SN12C): 54.1%; inhibition of growth at 10 µM (NCI-H460): 70%; inhibition of growth at 10 µM (NCI/ADR-RES): 48.9%; inhibition of growth at 10 µM (LOX IMVI): 75.6%; inhibition of growth at 10 µM (SF-539): 47.4%; inhibition of growth at 10 µM (UO-31): 79.1%
COc1cc2oc(-c3cccc(NC(=O)c4ccc5c(c4)OCO5)c3)cc(=O)c2c(O)c1OC	2.46	15.8	13.5	13.4	41.5	47.9	14	19	15.3	25.8	9.76	17.2	32.6	20.6	15.2	15	11.7	11.4	24.5	47.6	inhibition of growth at 10 µM (Malme-3M): 7.67%; inhibition of growth at 10 µM (NCI-H226): 55.4%; inhibition of growth at 10 µM (MDA-MB-435): 5.39%; inhibition of growth at 10 µM (786-0): 29.9%; inhibition of growth at 10 µM (DU-145): 2.12%; inhibition of growth at 10 µM (NCI-H322M): 15.7%; inhibition of growth at 10 µM (Hs-578T): 26.1%; inhibition of growth at 10 µM (PC-3): 22.6%; inhibition of growth at 10 µM (SN12C): 9.48%; inhibition of growth at 10 µM (NCI-H460): 16.7%; inhibition of growth at 10 µM (NCI/ADR-RES): 14.8%; inhibition of growth at 10 µM (LOX IMVI): 5.74%; inhibition of growth at 10 µM (SF-539): 77.4%; inhibition of growth at 10 µM (UO-31): 15.8%
COc1ccc(NC(=O)c2cccc(-c3cc(=O)c4c(O)c(OC)c(OC)cc4o3)c2)cc1	2.39	-2.73	18.7	8.74	20.6	27.8	-29.7	-3.77	-5.09	2.54	-1.16	20.8	8.01	7.48	-4.12	8.23	16	6.72	69	105	inhibition of growth at 10 µM (Malme-3M): 19.4%; inhibition of growth at 10 µM (NCI-H226): 8.07%; inhibition of growth at 10 µM (MDA-MB-435): -5.05%; inhibition of growth at 10 µM (786-0): 57%; inhibition of growth at 10 µM (DU-145): 3.06%; inhibition of growth at 10 µM (NCI-H322M): 0.54%; inhibition of growth at 10 µM (Hs-578T): 43.9%; inhibition of growth at 10 µM (PC-3): 13.8%; inhibition of growth at 10 µM (SN12C): 15.7%; inhibition of growth at 10 µM (NCI-H460): 7.3%; inhibition of growth at 10 µM (NCI/ADR-RES): 14.7%; inhibition of growth at 10 µM (LOX IMVI): 20.2%; inhibition of growth at 10 µM (SF-539): 43.9%; inhibition of growth at 10 µM (UO-31): 6.6%
COc1cccc(NC(=O)c2cccc(-c3cc(=O)c4c(OC)c(OC)c(OC)cc4o3)c2)c1	31.7	51.5	37.2	36.9	53.4	40.5	31.3	29.2	21.2	37.4	12.2	7.62	52.1	83	26.6	59.7	59.5	12.3	45.8	10.2	inhibition of growth at 10 µM (Malme-3M): 15.2%; inhibition of growth at 10 µM (NCI-H226): 36.7%; inhibition of growth at 10 µM (MDA-MB-435): 18.8%; inhibition of growth at 10 µM (786-0): 31.1%; inhibition of growth at 10 µM (DU-145): 28.2%; inhibition of growth at 10 µM (NCI-H322M): 19.9%; inhibition of growth at 10 µM (Hs-578T): 53.8%; inhibition of growth at 10 µM (PC-3): 42.9%; inhibition of growth at 10 µM (SN12C): 37.7%; inhibition of growth at 10 µM (NCI-H460): 39.9%; inhibition of growth at 10 µM (NCI/ADR-RES): 35.2%; inhibition of growth at 10 µM (LOX IMVI): 50.1%; inhibition of growth at 10 µM (SF-539): 22.5%; inhibition of growth at 10 µM (UO-31): 68.4%
